Laboratory results: ChEMBL document CHEMBL5032510, “Identification of Novel Fused Heteroaromatics-Based MALT1 Inhibitors by High-Throughput Screening to Treat B Cell Lymphoma” (J Med Chem, 2021)
The source made the active and inactive calls. No cut-off for these calls is given here.

What was measured:
OCI-Ly1 [1] = experiment: Induction of apoptosis in human OCI-Ly1 cells assessed as early apoptotic cells at 5 uM measured after 24 hrs by Annexin V-FITC/ Propidium iodide staining based flow cytometry (reference value: 1.29%); assay type: functional
[2] = Induction of apoptosis in human HBL1 cells assessed as viable cells at 10 uM measured after 24 hrs by Annexin V-FITC/ Propidium iodide staining based flow cytometry (reference value: 88.1%); assay type: functional; conditions: read-out: Activity
TMD8 [3] = experiment: Induction of apoptosis in human TMD8 cells assessed as viable cells at 2 uM measured after 24 hrs by Annexin V-FITC/ Propidium iodide staining based flow cytometry (reference value: 90.8%); assay type: functional; conditions: read-out: Activity
OCI-Ly1 [4] = experiment: Induction of apoptosis in human OCI-Ly1 cells assessed as viable cells at 2 uM measured after 24 hrs by Annexin V-FITC/ Propidium iodide staining based flow cytometry (reference value: 97.8%); assay type: functional; conditions: read-out: Activity
[5] = Oral bioavailability in CD-1 mouse at 10 mg/kg by LC-MS/MS analysis; assay type: ADME, organism-based; conditions: in vivo
In short: (§1)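 Male ICR (CD-1) mice (n = 9). Compound formulated in 5% DMSO + 5% Tween-80 in 90% saline and dosed 10 mg/kg po, 1 mg/kg ip or 1 mg/kg iv. Blood drawn from the jugular vein at set time points and held on ice. Plasma separated by centrifugation and stored at −80 °C before parameter derivation.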

[6] = Induction of apoptosis in human HBL1 cells assessed as late apoptotic cells at 2 uM measured after 24 hrs by Annexin V-FITC/ Propidium iodide staining based flow cytometry (reference value: 4.77%); assay type: functional
OCI-Ly1 [7] = experiment: Induction of apoptosis in human OCI-Ly1 cells assessed as dead cells at 5 uM measured after 24 hrs by Annexin V-FITC/ Propidium iodide staining based flow cytometry (reference value: 0.365%); assay type: functional
[8] = AUC (0 to t) in CD-1 mouse at 1 mg/kg, iv by LC-MS/MS analysis; assay type: ADME, organism-based; design: dose 1 mg/kg; conditions: in vivo
In short: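 Compound formulated in 5% DMSO + 5% Tween-80 in 90% saline and given to male ICR (CD-1) mice (n = 9) at 10 mg/kg po, 1 mg/kg ip or 1 mg/kg iv. Blood was drawn via the jugular vein at set time points and held on ice. Plasma was separated by centrifugation and stored at −80 °C before PK parameters were derived.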

[9] = Induction of apoptosis in human HBL1 cells assessed as viable cells at 5 uM measured after 24 hrs by Annexin V-FITC/ Propidium iodide staining based flow cytometry (reference value: 88.1%); assay type: functional; conditions: read-out: Activity
OCI-Ly1 [10] = experiment: Induction of apoptosis in human OCI-Ly1 cells assessed as late apoptotic cells at 10 uM measured after 24 hrs by Annexin V-FITC/ Propidium iodide staining based flow cytometry (reference value: 0.548%); assay type: functional
TMD8 [11] = experiment: Induction of apoptosis in human TMD8 cells assessed as viable cells at 10 uM measured after 24 hrs by Annexin V-FITC/ Propidium iodide staining based flow cytometry (reference value: 90.8%); assay type: functional; conditions: read-out: Activity
OCI-Ly1 [12] = experiment: Induction of apoptosis in human OCI-Ly1 cells assessed as early apoptotic cells at 2 uM measured after 24 hrs by Annexin V-FITC/ Propidium iodide staining based flow cytometry (reference value: 1.29%); assay type: functional
[13] = Induction of apoptosis in human HBL1 cells assessed as late apoptotic cells at 5 uM measured after 24 hrs by Annexin V-FITC/ Propidium iodide staining based flow cytometry (reference value: 4.77%); assay type: functional
TMD8 [14] = experiment: Induction of apoptosis in human TMD8 cells assessed as viable cells at 5 uM measured after 24 hrs by Annexin V-FITC/ Propidium iodide staining based flow cytometry (reference value: 90.8%); assay type: functional; conditions: read-out: Activity
[15] = molecular target: T1, Mucosa-associated lymphoid tissue lymphoma translocation protein 1 (Homo sapiens, UniProt Q9UDY8); experiment: Inhibition of N-terminal his-tagged GCN4 leucine zipper fused human MALT1 […] expressed in Escherichia coli using Ac-LVSR-AMC as substrate by HTS assay
T1 sequence (Q9UDY8 whole entry): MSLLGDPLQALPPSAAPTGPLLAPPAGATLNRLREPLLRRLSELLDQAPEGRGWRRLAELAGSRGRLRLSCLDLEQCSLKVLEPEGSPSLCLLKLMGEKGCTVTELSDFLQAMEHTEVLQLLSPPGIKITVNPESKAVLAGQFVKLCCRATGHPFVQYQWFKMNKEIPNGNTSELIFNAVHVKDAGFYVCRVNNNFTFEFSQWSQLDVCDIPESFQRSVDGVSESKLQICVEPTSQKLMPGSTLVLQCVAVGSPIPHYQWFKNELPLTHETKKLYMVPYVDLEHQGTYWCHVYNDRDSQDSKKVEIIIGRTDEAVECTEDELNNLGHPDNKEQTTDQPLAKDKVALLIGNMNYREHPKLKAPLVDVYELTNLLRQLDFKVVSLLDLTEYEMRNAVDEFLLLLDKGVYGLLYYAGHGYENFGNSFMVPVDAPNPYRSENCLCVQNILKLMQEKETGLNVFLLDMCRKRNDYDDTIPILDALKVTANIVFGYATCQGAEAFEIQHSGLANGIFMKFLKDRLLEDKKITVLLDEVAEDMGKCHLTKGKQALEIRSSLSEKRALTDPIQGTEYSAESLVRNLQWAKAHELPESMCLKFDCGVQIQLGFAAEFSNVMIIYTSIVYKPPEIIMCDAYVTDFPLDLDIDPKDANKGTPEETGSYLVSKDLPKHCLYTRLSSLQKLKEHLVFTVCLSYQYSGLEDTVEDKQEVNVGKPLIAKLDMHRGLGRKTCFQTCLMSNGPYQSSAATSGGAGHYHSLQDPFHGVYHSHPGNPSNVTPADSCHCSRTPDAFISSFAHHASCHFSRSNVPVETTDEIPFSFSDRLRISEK

TMD8 [16] = experiment: Induction of apoptosis in human TMD8 cells assessed as early apoptotic cells at 2 uM measured after 24 hrs by Annexin V-FITC/ Propidium iodide staining based flow cytometry (reference value: 6.97%); assay type: functional
[17] = molecular target: T2, Mucosa-associated lymphoid tissue lymphoma translocation protein 1 (Homo sapiens) (UniProt Q9UDY8); experiment: Inhibition of MALT1 in human HBL1 cells assessed as decrease in RelB substrate cleavage at 8 uM preincubated for 30 mins followed by proteosome inhibitor MG-132 addition and measured after 2 hrs by Western blot analysis; assay type: cell-based; conditions: time 2.5 hrs
T2 sequence (whole entry): T1 sequence (Q9UDY8 whole entry)
In short: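 Cells were grown in RPMI with 10% FBS, 2 mM glutamine and 10 mM HEPES at 37 °C, 5% CO₂. Pretreated 30 min with compound (4 and 8 μM), then 10 μM MG-132 for 2 h. 20−75 μg total protein run on SDS-PAGE, blotted to PVDF, probed for RelB, detected by HRP chemiluminescence. β-actin was the loading control.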

[18] = Tmax in CD-1 mouse at 1 mg/kg, ip by LC-MS/MS analysis; assay type: ADME, organism-based; conditions: in vivo; in short: as §1
[19] = Induction of apoptosis in human HBL1 cells assessed as viable cells at 2 uM measured after 24 hrs by Annexin V-FITC/ Propidium iodide staining based flow cytometry (reference value: 88.1%); assay type: functional; conditions: read-out: Activity
[20] = MRT (0 to t) in CD-1 mouse at 1 mg/kg, ip by LC-MS/MS analysis; assay type: ADME, organism-based; conditions: in vivo; in short: as §1

COc1ccc(OC)c(NC(=O)c2sc(=S)n(-c3ccc(C(F)(F)F)cc3)c2NC(=O)CCl)c1
Activity (OCI-Ly1 [1]): 1.6% | viability at 10 µM [2]: 6.11% | viability at 2 µM (TMD8 [3]): 89.4% | viability at 2 µM (OCI-Ly1 [4]): 97.4% | bioavailability [5]: 110% | Activity [6]: 5.5% | Activity (OCI-Ly1 [7]): 0.204% | AUC(0-t) [8]: 1010 ng·h/mL | viability at 5 µM [9]: 38.8% | Activity (OCI-Ly1 [10]): 1.53% | viability at 10 µM (TMD8 [11]): 3.65% | Activity (OCI-Ly1 [12]): 1.87% | Activity [13]: 17.3% | viability at 5 µM (TMD8 [14]): 14.8% | IC50 [15]: 5.3 µM | Activity (TMD8 [16]): 8% | inhibition [17]: Active | Tmax [18]: 0.35 h | viability at 2 µM [19]: 85.8% | MRT last [20]: 5.95 h
